In ChEMBL document CHEMBL4184148 (Bioorg Med Chem Lett, 2017):

Experiments:
[1] = target: Dual specificity mitogen-activated protein kinase kinase 7 (Homo sapiens) (UniProt O14733); test: Binding affinity to wild-type human full length MKK7 (M1 to R419 residues) expressed in HEK293 cells at 1 uM by Kinomescan method relative to control; format: cell-based
Summary of the method: (§1)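 Run as one kinome-wide competition binding panel with each compound at a single fixed concentration. Results were plotted as a kinome-wide selectivity map.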

[2] = target: Calcium/calmodulin-dependent protein kinase type II subunit alpha (Homo sapiens) (UniProt Q9UQM7); test: Binding affinity to wild-type human partial length CAMK2A (M1 to K328 residues) expressed in Escherichia coli BL21 at 1 uM by Kinomescan method relative to control
[3] = target: Dual specificity mitogen-activated protein kinase kinase 5 (Homo sapiens) (UniProt Q13163); test: Binding affinity to wild-type human partial length MEK5 (L98 to P448 residues) expressed in HEK293 cells at 1 uM by Kinomescan method relative to control; format: cell-based
[4] = target: Ribosomal protein S6 kinase alpha-5 (Homo sapiens) (UniProt O75582); test: Binding affinity to wild-type human partial length C-terminal RPS6KA5 kinase domain 2 (V390 to T718 residues) expressed in Escherichia coli BL21 at 1 uM by Kinomescan method relative to control
[5] = target: LIM domain kinase 2 (Homo sapiens) (UniProt P53671); test: Binding affinity to wild-type human full length LIMK2 (M1 to P638 residues) expressed in Escherichia coli BL21 at 1 uM by Kinomescan method relative to control; summary of the method: as §1
[6] = target: Mitogen-activated protein kinase kinase kinase 13 (Homo sapiens) (UniProt O43283); test: Binding affinity to wild-type human full length LZK (M1 to W966 residues) expressed in HEK293 cells at 1 uM by Kinomescan method relative to control; format: cell-based; summary of the method: as §1
[7] = target: Cyclin-dependent kinase 8 (Homo sapiens) (UniProt P49336); test: Binding affinity to wild-type human partial length CDK8 (M1 to T360 residues) expressed in Escherichia coli BL21 at 1 uM by Kinomescan method relative to control
[8] = target: Receptor-interacting serine/threonine-protein kinase 1 (Homo sapiens) (UniProt Q13546); test: Binding affinity to wild-type human partial length RIPK1 (M1 to K305 residues) expressed in Escherichia coli BL21 at 1 uM by Kinomescan method relative to control
[9] = target: Phosphatidylinositol 4,5-bisphosphate 3-kinase catalytic subunit gamma isoform (Homo sapiens) (UniProt P48736); test: Binding affinity to wild-type human partial length PIK3CG (S144 to A1102 residues) expressed in HEK293 cells at 1 uM by Kinomescan method relative to control; format: cell-based
[10] = system: Phosphatidylinositol 4,5-bisphosphate 3-kinase catalytic subunit alpha isoform (Homo sapiens), P42336 [E545A]; test: Binding affinity to human partial length PIK3CA E545A mutant (R108 to N1068 residues) expressed in HEK293 cells at 1 uM by Kinomescan method relative to control; format: cell-based
[11] = target: Tyrosine-protein kinase JAK2 (Homo sapiens) (UniProt O60674); test: Binding affinity to wild-type human partial length JAK2 JH1 catalytic domain (A829 to G1132 residues) expressed in HEK293 cells at 1 uM by Kinomescan method relative to control; format: cell-based
[12] = system: Leucine-rich repeat serine/threonine-protein kinase 2 (Homo sapiens), Q5S007 [G2019S]; test: Binding affinity to human partial length LRRK2 G2019S mutant (H970 to E2527 residues) expressed in HEK293 cells at 1 uM by Kinomescan method relative to control; format: cell-based
[13] = target: BDNF/NT-3 growth factors receptor (Homo sapiens) (UniProt Q16620); test: Binding affinity to wild-type human partial length TRKB (Q547 to G838 residues) expressed in HEK293 cells at 1 uM by Kinomescan method relative to control; format: cell-based
[14] = target: Ephrin type-B receptor 6 (Homo sapiens) (UniProt O15197); test: Binding affinity to wild-type human partial length EPHB6 (Q634 to P948 residues) expressed in HEK293 cells at 1 uM by Kinomescan method relative to control; format: cell-based
Aurora kinase B = Aurora kinase B (Homo sapiens, UniProt Q96GD4); test: Inhibition of recombinant full length His-tagged human Aurora B expressed in baculovirus expression system by Z'LYTE assay
Summary of the method: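 Z'LYTE biochemical kinase assay run at the Km ATP concentration for each kinase. IC50 was determined and reported ± standard error.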

[15] = target: Peripheral plasma membrane protein CASK (Homo sapiens) (UniProt O14936); test: Binding affinity to wild-type human partial length CASK (M1 to H315 residues) expressed in HEK293 cells at 1 uM by Kinomescan method relative to control; format: cell-based
[16] = target: Serine/threonine-protein kinase 32B (Homo sapiens) (UniProt Q9NY57); test: Binding affinity to wild-type human full length YANK2 (M1 to S414 residues) expressed in Escherichia coli BL21 at 1 uM by Kinomescan method relative to control
Summary of the method: (§2)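 Kinome-wide competition binding panel run by an outside provider, with each compound tested at a single concentration. Activity is read against the kinase panel.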

[17] = target: MAP/microtubule affinity-regulating kinase 3 (Homo sapiens) (UniProt P27448); test: Binding affinity to wild-type human full length MARK3 (M1 to L729 residues) expressed in Escherichia coli BL21 at 1 uM by Kinomescan method relative to control; summary of the method: as §1
[18] = target: Serine/threonine-protein kinase BRSK2 (Homo sapiens) (UniProt Q8IWQ3); test: Binding affinity to wild-type human full length BRSK2 (M1 to L674 residues) expressed in Escherichia coli BL21 at 1 uM by Kinomescan method relative to control
[19] = target: cAMP-dependent protein kinase catalytic subunit beta (Homo sapiens) (UniProt P22694); test: Binding affinity to wild-type human full length PKAC-beta (M1 to F351 residues) expressed in Escherichia coli BL21 at 1 uM by Kinomescan method relative to control; summary of the method: as §2
[20] = target: Citron Rho-interacting kinase (Homo sapiens) (UniProt O14578); test: Binding affinity to wild-type human partial length CIT (M68 to E432 residues) expressed in Escherichia coli BL21 at 1 uM by Kinomescan method relative to control
[21] = target: Maternal embryonic leucine zipper kinase (Homo sapiens) (UniProt Q14680); test: Binding affinity to wild-type human full length MELK (M1 to V651 residues) expressed in Escherichia coli BL21 at 1 uM by Kinomescan method relative to control; summary of the method: as §1
[22] = target: Mitogen-activated protein kinase 8 (Homo sapiens) (UniProt P45983); test: Binding affinity to wild-type human full length JNK1 (M1 to Q384 residues) expressed in HEK293 cells at 1 uM by Kinomescan method relative to control; format: cell-based; summary of the method: as §1
[23] = target: Tyrosine-protein kinase ITK/TSK (Homo sapiens) (UniProt Q08881); test: Binding affinity to wild-type human partial length ITK (R335 to L620 residues) expressed in Escherichia coli BL21 at 1 uM by Kinomescan method relative to control
[24] = target: Serine/threonine-protein kinase 32A (Homo sapiens) (UniProt Q8WU08); test: Binding affinity to wild-type human full length YANK1 (M1 to L396 residues) expressed in HEK293 cells at 1 uM by Kinomescan method relative to control; format: cell-based; summary of the method: as §2
Serine/threonine-protein kinase 32A (Homo sapiens), sequence (Q8WU08 whole entry, the tested form may be a part): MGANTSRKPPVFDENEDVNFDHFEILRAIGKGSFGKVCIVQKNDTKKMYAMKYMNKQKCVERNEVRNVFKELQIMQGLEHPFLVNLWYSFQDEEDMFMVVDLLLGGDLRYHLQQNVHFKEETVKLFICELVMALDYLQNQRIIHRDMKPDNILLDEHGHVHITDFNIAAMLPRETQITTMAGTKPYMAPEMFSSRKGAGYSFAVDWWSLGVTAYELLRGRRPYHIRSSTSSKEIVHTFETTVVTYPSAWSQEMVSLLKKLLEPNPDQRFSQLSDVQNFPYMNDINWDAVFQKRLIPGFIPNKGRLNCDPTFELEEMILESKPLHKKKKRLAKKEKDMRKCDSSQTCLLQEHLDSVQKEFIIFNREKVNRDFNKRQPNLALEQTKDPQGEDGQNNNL

Tyrosine-protein kinase ITK/TSK (Homo sapiens), sequence (Q08881 whole entry, the tested form may be a part): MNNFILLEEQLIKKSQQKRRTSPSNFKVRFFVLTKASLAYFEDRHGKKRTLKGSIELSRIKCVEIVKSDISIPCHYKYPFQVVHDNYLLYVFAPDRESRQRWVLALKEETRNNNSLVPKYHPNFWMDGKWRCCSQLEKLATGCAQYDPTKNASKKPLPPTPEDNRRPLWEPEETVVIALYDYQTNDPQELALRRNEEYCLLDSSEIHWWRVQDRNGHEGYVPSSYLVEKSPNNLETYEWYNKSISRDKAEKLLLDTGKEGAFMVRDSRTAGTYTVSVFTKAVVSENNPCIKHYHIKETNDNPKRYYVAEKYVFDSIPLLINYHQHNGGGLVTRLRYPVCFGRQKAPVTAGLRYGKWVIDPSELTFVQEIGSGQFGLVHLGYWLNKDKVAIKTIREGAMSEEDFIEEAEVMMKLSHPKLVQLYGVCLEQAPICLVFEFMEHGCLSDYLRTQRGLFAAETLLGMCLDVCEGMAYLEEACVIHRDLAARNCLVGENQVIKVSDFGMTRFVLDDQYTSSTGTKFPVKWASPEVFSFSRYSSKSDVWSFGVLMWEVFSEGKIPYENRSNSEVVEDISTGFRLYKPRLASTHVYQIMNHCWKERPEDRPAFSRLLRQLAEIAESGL
MAP/microtubule affinity-regulating kinase 3 (Homo sapiens), sequence (P27448 whole entry, looked up, the tested form may be a part): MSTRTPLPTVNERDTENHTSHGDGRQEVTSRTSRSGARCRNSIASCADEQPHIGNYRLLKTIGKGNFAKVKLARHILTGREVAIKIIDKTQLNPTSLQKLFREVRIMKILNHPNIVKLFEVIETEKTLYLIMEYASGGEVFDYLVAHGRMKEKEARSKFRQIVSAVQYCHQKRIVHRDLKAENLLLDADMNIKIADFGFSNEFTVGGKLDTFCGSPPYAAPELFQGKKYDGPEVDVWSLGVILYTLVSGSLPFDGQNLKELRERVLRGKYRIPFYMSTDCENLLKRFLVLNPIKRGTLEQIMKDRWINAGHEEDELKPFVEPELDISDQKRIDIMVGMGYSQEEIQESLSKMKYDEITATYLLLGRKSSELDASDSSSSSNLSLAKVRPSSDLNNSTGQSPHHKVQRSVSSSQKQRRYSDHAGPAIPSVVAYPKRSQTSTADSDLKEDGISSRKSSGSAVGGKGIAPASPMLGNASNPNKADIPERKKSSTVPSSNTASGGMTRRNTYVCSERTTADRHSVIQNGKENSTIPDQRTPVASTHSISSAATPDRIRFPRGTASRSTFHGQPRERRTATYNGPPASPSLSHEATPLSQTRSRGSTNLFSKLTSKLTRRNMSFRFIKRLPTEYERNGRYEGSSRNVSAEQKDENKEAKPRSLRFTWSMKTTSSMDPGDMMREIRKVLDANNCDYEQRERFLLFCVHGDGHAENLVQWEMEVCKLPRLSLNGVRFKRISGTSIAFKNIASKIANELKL
Phosphatidylinositol 4,5-bisphosphate 3-kinase catalytic subunit gamma isoform (Homo sapiens), sequence (P48736 whole entry, looked up, the tested form may be a part, canonical isoform): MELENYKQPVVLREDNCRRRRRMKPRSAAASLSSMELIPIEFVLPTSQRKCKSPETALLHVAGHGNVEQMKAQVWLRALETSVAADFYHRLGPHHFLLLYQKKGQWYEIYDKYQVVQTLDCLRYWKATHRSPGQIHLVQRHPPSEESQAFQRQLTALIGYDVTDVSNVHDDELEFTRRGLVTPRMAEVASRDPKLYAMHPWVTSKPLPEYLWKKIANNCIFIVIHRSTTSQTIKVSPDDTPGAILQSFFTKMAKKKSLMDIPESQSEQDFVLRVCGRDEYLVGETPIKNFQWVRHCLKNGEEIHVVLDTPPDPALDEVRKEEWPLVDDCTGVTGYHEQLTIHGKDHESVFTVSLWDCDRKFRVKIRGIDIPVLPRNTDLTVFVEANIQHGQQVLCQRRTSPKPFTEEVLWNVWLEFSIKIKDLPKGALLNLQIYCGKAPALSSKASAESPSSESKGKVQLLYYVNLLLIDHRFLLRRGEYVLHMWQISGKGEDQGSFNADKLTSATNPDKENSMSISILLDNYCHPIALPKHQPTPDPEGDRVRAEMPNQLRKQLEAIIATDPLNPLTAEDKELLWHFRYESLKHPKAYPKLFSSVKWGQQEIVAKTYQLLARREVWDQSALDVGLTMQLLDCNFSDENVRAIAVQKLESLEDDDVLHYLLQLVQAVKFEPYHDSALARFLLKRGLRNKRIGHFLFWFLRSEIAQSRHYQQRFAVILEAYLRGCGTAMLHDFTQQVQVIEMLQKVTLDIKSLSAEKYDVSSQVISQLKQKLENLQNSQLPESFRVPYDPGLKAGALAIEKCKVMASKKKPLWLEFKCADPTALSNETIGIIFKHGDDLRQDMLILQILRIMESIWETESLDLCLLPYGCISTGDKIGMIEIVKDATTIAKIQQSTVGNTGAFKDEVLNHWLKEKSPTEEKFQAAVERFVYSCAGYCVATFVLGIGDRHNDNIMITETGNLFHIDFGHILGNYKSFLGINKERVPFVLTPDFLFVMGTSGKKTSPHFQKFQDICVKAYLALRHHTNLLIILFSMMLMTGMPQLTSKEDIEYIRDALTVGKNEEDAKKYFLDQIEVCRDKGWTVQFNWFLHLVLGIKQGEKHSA
Phosphatidylinositol 4,5-bisphosphate 3-kinase catalytic subunit alpha isoform (Homo sapiens), P42336 [E545A], sequence (P42336 whole entry E545A, the tested form may be a part, canonical isoform): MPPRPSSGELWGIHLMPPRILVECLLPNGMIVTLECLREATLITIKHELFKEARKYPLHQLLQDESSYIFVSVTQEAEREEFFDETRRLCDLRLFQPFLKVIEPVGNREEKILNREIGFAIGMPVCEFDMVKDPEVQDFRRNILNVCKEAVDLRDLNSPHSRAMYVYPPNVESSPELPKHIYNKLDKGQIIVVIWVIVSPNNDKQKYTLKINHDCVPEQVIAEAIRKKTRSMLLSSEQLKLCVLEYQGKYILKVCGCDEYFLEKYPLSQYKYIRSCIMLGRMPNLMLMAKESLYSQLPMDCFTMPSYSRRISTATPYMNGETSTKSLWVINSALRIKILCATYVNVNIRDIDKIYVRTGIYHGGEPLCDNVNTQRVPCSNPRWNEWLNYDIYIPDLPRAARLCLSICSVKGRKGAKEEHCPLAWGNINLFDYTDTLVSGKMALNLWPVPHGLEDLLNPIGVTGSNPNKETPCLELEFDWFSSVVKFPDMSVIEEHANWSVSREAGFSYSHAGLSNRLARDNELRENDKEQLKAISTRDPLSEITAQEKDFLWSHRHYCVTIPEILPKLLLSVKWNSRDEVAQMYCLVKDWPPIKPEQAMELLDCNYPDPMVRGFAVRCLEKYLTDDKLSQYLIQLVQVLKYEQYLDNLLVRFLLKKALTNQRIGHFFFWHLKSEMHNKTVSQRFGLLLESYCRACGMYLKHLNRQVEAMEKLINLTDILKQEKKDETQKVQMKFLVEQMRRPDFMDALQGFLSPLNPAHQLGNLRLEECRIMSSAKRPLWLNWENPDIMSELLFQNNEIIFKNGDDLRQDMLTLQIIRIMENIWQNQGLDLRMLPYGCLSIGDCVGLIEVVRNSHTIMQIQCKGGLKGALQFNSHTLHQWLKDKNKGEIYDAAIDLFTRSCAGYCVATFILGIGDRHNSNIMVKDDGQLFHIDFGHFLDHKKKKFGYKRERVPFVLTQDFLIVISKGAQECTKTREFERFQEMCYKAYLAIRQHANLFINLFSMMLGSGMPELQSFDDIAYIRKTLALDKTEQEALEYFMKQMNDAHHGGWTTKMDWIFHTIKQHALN
Serine/threonine-protein kinase 32B (Homo sapiens), sequence (Q9NY57 whole entry, the tested form may be a part): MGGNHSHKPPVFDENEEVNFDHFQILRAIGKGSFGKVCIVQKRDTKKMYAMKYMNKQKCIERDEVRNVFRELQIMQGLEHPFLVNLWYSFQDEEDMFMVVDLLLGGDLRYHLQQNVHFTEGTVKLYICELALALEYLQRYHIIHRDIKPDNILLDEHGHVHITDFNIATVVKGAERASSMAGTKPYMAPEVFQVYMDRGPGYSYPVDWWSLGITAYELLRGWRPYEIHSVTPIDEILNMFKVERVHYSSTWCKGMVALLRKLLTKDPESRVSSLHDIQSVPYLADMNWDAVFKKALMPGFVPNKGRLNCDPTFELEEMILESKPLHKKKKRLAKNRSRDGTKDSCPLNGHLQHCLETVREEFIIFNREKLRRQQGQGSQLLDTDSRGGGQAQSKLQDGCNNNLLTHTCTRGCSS
Cyclin-dependent kinase 8 (Homo sapiens), sequence (P49336 whole entry, the tested form may be a part): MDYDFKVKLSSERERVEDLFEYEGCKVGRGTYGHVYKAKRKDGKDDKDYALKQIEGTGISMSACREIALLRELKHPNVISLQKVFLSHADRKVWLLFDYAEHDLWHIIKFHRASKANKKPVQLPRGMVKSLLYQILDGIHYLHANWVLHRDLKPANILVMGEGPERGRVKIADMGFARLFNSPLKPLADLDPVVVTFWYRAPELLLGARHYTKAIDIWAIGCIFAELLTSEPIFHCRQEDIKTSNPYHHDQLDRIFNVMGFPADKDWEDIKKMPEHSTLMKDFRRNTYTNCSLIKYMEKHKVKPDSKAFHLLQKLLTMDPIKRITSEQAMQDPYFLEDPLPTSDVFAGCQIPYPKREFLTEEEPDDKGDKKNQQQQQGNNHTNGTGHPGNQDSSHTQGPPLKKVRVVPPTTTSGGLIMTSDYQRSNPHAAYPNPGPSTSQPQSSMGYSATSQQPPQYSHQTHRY

| Structure (SMILES) | Activity [1] | Activity [2] | Activity [3] | Activity [4] | Activity [5] | Activity [6] | Activity [7] | Activity [8] | Activity [9] | Activity [10] | Activity [11] | Activity [12] | Activity [13] | Activity [14] | IC50 (Aurora kinase B) | Activity [15] | Activity [16] | Activity [17] | Activity [18] | Activity [19] | also measured |
| --- | --- | --- | --- | --- | --- | --- | --- | --- | --- | --- | --- | --- | --- | --- | --- | --- | --- | --- | --- | --- | --- |
| CCC(=O)Nc1ccc(C(=O)Nc2ccc(Nc3ncc4c(n3)N(C)c3ccc(C)cc3C(=O)N4C)cc2)cc1 | 90% | 88% | 90% | 82% | 89% | 82% | 100% | 86% | 20% | 93% | 70% | 100% | 84% | 77% | 41 nM | 80% | 100% | 95% | 88% | 100% | Activity [20]: 97%; Activity [21]: 78%; Activity [22]: 75%; Activity [23]: 76%; Activity [24]: 82% |
| C=CC(=O)Nc1ccc(C(=O)Nc2ccc(Nc3ncc4c(n3)N(C)c3ccc(C)cc3C(=O)N4C)cc2)cc1 | 100% | 100% | 99% | 100% | 100% | 87% | 78% | 100% | 24% | 78% | 100% | 99% | 100% | 96% | 29 nM | 97% | 100% | 80% | 98% | 100% | Activity [20]: 93%; Activity [21]: 97%; Activity [22]: 85%; Activity [23]: 94%; Activity [24]: 100% |
